Key:
Format in all cases: functional
A549 = assay: Cytotoxicity against human A549 cells incubated for 72 hrs by MTT assay; conditions: A549, 72 h
How it was run: (§1)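 MTT assay. Cells seeded at 5 × 10³/well and grown 24 h at 37 °C, 5% CO₂. Compounds added at several concentrations in triplicate wells, with 0.1% DMSO control, for 72 h. MTT then added for 4 h, formazan dissolved in DMSO, and absorbance read at 570 nm. GI₅₀ by Logit method; three experiments.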

MDA-MB-435 = assay: Cytotoxicity against human MDA-MB-435 cells incubated for 72 hrs by MTT assay; conditions: MDA-MB-435, 72 h; how it was run: as §1
HCT-116 = assay: Cytotoxicity against human HCT116 cells incubated for 72 hrs by MTT assay; conditions: HCT-116, 72 h; how it was run: as §1

| SMILES | GI50 (A549) | GI50 (MDA-MB-435) | GI50 (HCT-116) |
| --- | --- | --- | --- |
| COc1ccc2[nH]c3c(c2c1)CCN1C(=S)c2ccccc2N(C)C31 (stereo unspecified) | 106 µM | 3.69 µM | 21.4 µM |
| COc1ccc2c(c1)C(=O)N1CCc3c(n(C(=O)c4ccc(Cl)cc4)c4ccccc34)C1N2C (stereo unspecified) | > 200 µM | 184 µM | 88.7 µM |
| CN1c2ccccc2C(=O)N2CCc3c([nH]c4ccc(OC(=O)C5CC5)cc34)C21 (stereo unspecified) | 1.9 µM | 0.08 µM | 0.01 µM |
| CN1c2cccc(F)c2C(=O)N2CCc3c([nH]c4ccccc34)C21 (stereo unspecified) | 200 µM | 42.6 µM | > 200 µM |
| CN1c2ccccc2C(=S)N2CCc3c([nH]c4ccccc34)C21 (stereo unspecified) | 90.7 µM | 12.2 µM | 46.5 µM |
| CN1c2ccc(Br)cc2C(=O)N2CCc3c([nH]c4ccccc34)C21 (stereo unspecified) | 14.5 µM | 1.5 µM | 14.1 µM |
| CC(=O)Nc1ccc2c(c1)C(=O)N1CCc3c([nH]c4ccccc34)C1N2C (stereo unspecified) | > 200 µM | 59.1 µM | 70.5 µM |
| CN1c2ccccc2C(=O)N2CCc3c(n(C(=O)c4ccc(Cl)cc4)c4ccc(Cl)cc34)C21 (stereo unspecified) | > 200 µM | 72.7 µM | > 200 µM |
| CN1c2cccc(Cl)c2C(=O)N2CCc3c([nH]c4ccccc34)C21 (stereo unspecified) | 5.65 µM | 1.43 µM | 4.56 µM |
| CN1c2ccc([N+](=O)[O-])cc2C(=O)N2CCc3c([nH]c4ccccc34)C21 (stereo unspecified) | > 200 µM | > 200 µM | > 200 µM |
| C#CCN(CC#C)c1ccc2c(c1)C(=O)N1CCc3c([nH]c4ccccc34)C1N2C (stereo unspecified) | > 200 µM | 2.03 µM | 0.21 µM |
| CN1c2cc(Cl)ccc2C(=O)N2CCc3c([nH]c4ccccc34)C21 (stereo unspecified) | > 200 µM | > 200 µM | > 200 µM |
| CN1c2ccc(NC(=O)C3CC3)cc2C(=O)N2CCc3c([nH]c4ccccc34)C21 (stereo unspecified) | > 200 µM | > 200 µM | 187 µM |
| CCCOc1ccc2[nH]c3c(c2c1)CCN1C(=O)c2ccccc2N(C)C31 (stereo unspecified) | > 200 µM | 3.07 µM | 8.05 µM |
| CN1c2ccc(N3CCC3)cc2C(=O)N2CCc3c([nH]c4ccccc34)C21 (stereo unspecified) | > 200 µM | 0.2 µM | 3.85 µM |
| CN1c2ccccc2C(=O)N2CCc3c([nH]c4ccc(OCc5ccccc5)cc34)C21 (stereo unspecified) | > 200 µM | 41.2 µM | > 200 µM |
| CN1c2ccccc2C(=O)N2CCc3c(n(C(=O)c4ccc(Cl)cc4)c4ccc(O)cc34)C21 (stereo unspecified) | 26.6 µM | < 0.002 µM | 0.05 µM |
| COc1ccc2[nH]c3c(c2c1)CCn1c-3nc2ccc(F)cc2c1=O | > 200 µM | > 200 µM | 138 µM |
| COc1cccc2c1C(=O)N1CCc3c([nH]c4ccccc34)C1N2C (stereo unspecified) | 128 µM | 22.3 µM | 19.7 µM |
| COc1ccc2[nH]c3c(c2c1)CCN1C(=O)c2cc(F)ccc2NC31 (stereo unspecified) | 60.1 µM | 18.5 µM | 26.7 µM |
| COc1ccc2[nH]c3c(c2c1)CCN1C(=O)c2c(OC)cccc2N(C)C31 (stereo unspecified) | 98 µM | 21 µM | 42 µM |
| CC[C@@]1(O)C(=O)OCc2c1cc1n(c2=O)Cc2cc3c(CN(C)C)c(O)ccc3nc2-1 [TOPOTECAN] | 3.96 µM | 0.034 µM | 0.4 µM |
| CN1c2ccc(Br)cc2C(=O)N2CCc3c(n(C(=O)c4ccc(Cl)cc4)c4ccccc34)C21 (stereo unspecified) | > 200 µM | 8.72 µM | 39.7 µM |
| CN1c2ccccc2CN2CCc3c(n(C(=O)c4ccc(Cl)cc4)c4ccccc34)C21 (stereo unspecified) | > 200 µM | 96 µM | > 200 µM |
| CN1c2ccccc2CN2CCc3c([nH]c4ccccc34)C21 (stereo unspecified) | > 200 µM | 16.2 µM | > 200 µM |
| COc1ccc2[nH]c3c(c2c1)CCN1C(=O)c2ccccc2N(C)C31 (stereo unspecified) | > 200 µM | 8.97 µM | > 200 µM |
| O=C1c2ccccc2OC2c3c(c4ccccc4n3C(=O)c3ccc(Cl)cc3)CCN12 (stereo unspecified) | > 200 µM | > 200 µM | > 200 µM |

— ChEMBL document CHEMBL2169847, “New tricks for an old natural product: discovery of highly potent evodiamine derivatives as novel antitumor agents by systemic structure-activity relationship analysis and biological evaluations” (J Med Chem, 2012)
